Two molecules from ChEMBL document CHEMBL1142145, “Posaconazole prophylaxis in experimental systemic zygomycosis” (2007) can be followed below.

Test [1] relates to Lichtheimia corymbifera. Put plainly: Reduction of infection foci size in Absidia corymbifera 4535 infected neutropenic CD1 mouse kidney at 1 mg/kg/day, ip. It is filed as functional, organism-based. Summed up:
(§1)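 On day 3 brains and kidneys were formalin-fixed and stained with Grocott-Gomori methenamine silver. At least two blinded observers counted hyphal foci and measured their size over 20 consecutive fields (15.7 mm2/section). Data are means ± SEM, 5 mice/group, ANOVA with Bonferroni.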

Test [2] has as its system Mus musculus. Put plainly: Increase in survival of neutropenic CD1 mouse infected with 0.1 mega Rhizopus oryzae 4745 at 1 mg/kg/day, ip. It is filed as functional, organism-based. In short, it runs like this:
(§2)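 Male CD1 mice (25 g) made neutropenic with cyclophosphamide 200 mg/kg i.p. on […], +1 and +4 relative to infection. […] Inocula per mouse: R. oryzae 4570, 5 x 10^6; A. corymbifera, 5 x 10^5; R. oryzae 4745, 2 x 10^6 or 1 x 10^5. Deaths were recorded daily to day 10, with 13–18 mice/group and log-rank comparison.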

Test [3] concerns Lichtheimia corymbifera. Briefly: Antimicrobial activity against Absidia corymbifera 4535. It is filed as functional. In short, it runs like this: (§3)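 CLSI M38-A broth microdilution. Isolates were grown on Sabouraud dextrose agar for 5 days at 35°C, and conidia were harvested in 0.85% saline. The final inoculum was about 10^4 CFU/ml, set by hemocytometer. Drug range 0.015–8.0 µg/ml; plates incubated at 35°C for 21–26 h. MIC was the lowest concentration with no discernible growth. Each strain was tested in quintuplicate.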

Test [4] deals with Mus musculus. Put plainly: Increase in survival of neutropenic CD1 mouse infected with 2 mega Rhizopus oryzae 4745 at 1 mg/kg/day, ip. The class given is functional, organism-based. Summed up:
as §2

Test [5] concerns Lichtheimia corymbifera. Briefly: Reduction of number of infection foci in Absidia corymbifera 4535 infected neutropenic CD1 mouse kidney at 1 mg/kg/day, ip. It is filed as functional, organism-based. In short, it runs like this: as §1
In test [6] the test system is Lichtheimia corymbifera. Briefly: Percentage of infected kidney in neutropenic CD1 mouse infected with Absidia corymbifera 4535 at 1 mg/kg/day, ip. The class given is functional. As to conditions: route intraperitoneal. Summed up:
(§4)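 They were infected i.v. with R. oryzae 4570 (5 x 10^6 spores) or A. corymbifera (5 x 10^5 spores). On day 3 brain, lungs, spleen and kidneys were homogenized in 2 ml saline and plated whole on SDA (detection limit 1 CFU/organ). Value is % culture-positive organs; 8 mice/group.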

Test [7] deals with Mus musculus. Put plainly: Increase in survival of Rhizopus oryzae 4570 infected neutropenic CD1 mouse at 1 mg/kg/day, ip. The class given is functional, organism-based. Summed up:
as §2

Test [8] relates to Lichtheimia corymbifera. Briefly: Percentage of infected lung in neutropenic CD1 mouse infected with Absidia corymbifera 4535 at 1 mg/kg/day, ip. The class given is functional. Particulars: route intraperitoneal. In short, it runs like this:
as §4

For test [9], the system named is Rhizopus arrhizus. Put plainly: Reduction of infection foci size in Rhizopus oryzae 4570 infected neutropenic CD1 mouse kidney at 1 mg/kg/day, ip. It is filed as functional, organism-based. In short, it runs like this: as §1
In test [10] the test system is Rhizopus arrhizus. Put plainly: Reduction of number of infection foci in Rhizopus oryzae 4570 infected neutropenic CD1 mouse kidney at 1 mg/kg/day, ip. The class given is functional, organism-based. Summed up: as §1
Test [11] concerns Mus musculus. Briefly: Increase in survival of Absidia corymbifera 4535 infected neutropenic CD1 mouse at 1 mg/kg/day, ip. The class given is functional, organism-based. In short, it runs like this:
as §2

Test [12] relates to Rhizopus arrhizus. Put plainly: Antimicrobial activity against Rhizopus oryzae 4745. The class given is functional. Summed up: as §3
The subject of test [13] is Rhizopus arrhizus. Put plainly: Antimicrobial activity against Rhizopus oryzae 4570. The class given is functional. Summed up:
as §3

Test [14] deals with Lichtheimia corymbifera. Briefly: Percentage of infected spleen in neutropenic CD1 mouse infected with Absidia corymbifera 4535 at 1 mg/kg/day, ip. It is filed as functional. As to conditions: route intraperitoneal. Summed up:
as §4

Test [15] deals with Mus musculus. Put plainly: Increase in survival of Absidia corymbifera 4535 infected neutropenic CD1 mouse at 80 mg/kg/day, po. The class given is functional, organism-based. Summed up:
(§5)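 Male CD1 mice (25 g) were made neutropenic with i.p. cyclophosphamide, 200 mg/kg, on days […] and +4 postinfection. Oral gavage dosing (200 µl) was given daily for 3 days, the last dose 2 h before i.v. challenge; controls received PEG 200. Challenge per mouse: R. oryzae 4570, 5 x 10^6 spores; A. corymbifera, 5 x 10^5; R. oryzae 4745, 1 x 10^5. Deaths were recorded daily to day 10, moribund mice counted dead next day. 13–18 mice per group; log rank test.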

For test [16], the system named is Rhizopus arrhizus. Briefly: Percentage of infected brain in neutropenic CD1 mouse infected with Rhizopus oryzae 4570 at 30 mg/kg/day, po. It is filed as functional. In short, it runs like this:
(§6)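 Neutropenic CD1 mice received three daily oral prophylactic doses, the last 2 h before i.v. challenge: R. oryzae 4570 at 5 x 10^6 or A. corymbifera at 5 x 10^5 spores/mouse. On day 3 mice were killed. Brain, lungs, spleen and kidneys were homogenized in 2 ml saline and plated whole on SDA; detection limit 1 CFU/organ. Read-out was percent culture-positive organs, eight mice per group.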

Test [17] has as its system Mus musculus. Briefly: Increase in survival of Rhizopus oryzae 4570 infected neutropenic CD1 mouse at 20 mg/kg/day, po. It is filed as functional, organism-based. Summed up:
as §5

Test [18] deals with Rhizopus arrhizus. Briefly: Reduction of infection foci size in Rhizopus oryzae 4570 infected neutropenic CD1 mouse kidney at 30 mg/kg/day, po. The class given is functional, organism-based. In short, it runs like this:
(§7)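 Neutropenic CD1 mice were given oral prophylaxis for 3 days, then i.v. challenge with R. oryzae 4570 (5 x 10^6 spores) or A. corymbifera (5 x 10^5). On day 3, brain and kidney were formalin-fixed, paraffin-embedded and stained with Grocott-Gomori methenamine silver. Number and size of hyphal foci were scored blind by at least two observers in 20 consecutive fields (15.7 mm2 per section). Values are mean ± SEM from 5 mice per group; ANOVA with Bonferroni correction.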

Test [19] has as its system Lichtheimia corymbifera. Put plainly: Reduction of infection foci size in Absidia corymbifera 4535 infected neutropenic CD1 mouse kidney at 30 mg/kg/day, po. It is filed as functional, organism-based. In short, it runs like this: as §7
Test [20] has as its system Rhizopus arrhizus. Briefly: Reduction of number of infection foci in Rhizopus oryzae 4570 infected neutropenic CD1 mouse kidney at 30 mg/kg/day, po. The class given is functional, organism-based. In short, it runs like this: as §7
Test [21] has as its system Lichtheimia corymbifera. Put plainly: Reduction of infection foci size in Absidia corymbifera 4535 infected neutropenic CD1 mouse brain at 30 mg/kg/day, po. The class given is functional, organism-based. Summed up:
as §7

Test [22] has as its system Lichtheimia corymbifera. Put plainly: Percentage of infected brain in neutropenic CD1 mouse infected with Absidia corymbifera 4535 at 30 mg/kg/day, po. The class given is functional. Summed up: as §6
The test system of test [23] is Rhizopus arrhizus. Briefly: Percentage of infected lung in neutropenic CD1 mouse infected with Rhizopus oryzae 4570 at 30 mg/kg/day, po. It is filed as functional. Summed up:
as §6

Test [24] deals with Lichtheimia corymbifera. Put plainly: Reduction of number of infection foci in Absidia corymbifera 4535 infected neutropenic CD1 mouse brain at 30 mg/kg/day, po. It is filed as functional, organism-based. In short, it runs like this: as §7
Test [25] concerns Lichtheimia corymbifera. Put plainly: Percentage of infected kidney in neutropenic CD1 mouse infected with Absidia corymbifera 4535 at 30 mg/kg/day, po. It is filed as functional. Summed up: as §6
In test [26] the test system is Lichtheimia corymbifera. Put plainly: Reduction of number of infection foci in Absidia corymbifera 4535 infected neutropenic CD1 mouse kidney at 30 mg/kg/day, po. The class given is functional, organism-based. In short, it runs like this: as §7
Test [27] deals with Mus musculus. Briefly: Increase in survival of neutropenic CD1 mouse infected with 0.1 mega Rhizopus oryzae 4745 at 50 mg/kg/day, po. It is filed as functional, organism-based. Summed up:
as §5

Test [28] has as its system Mus musculus. Briefly: Increase in survival of Rhizopus oryzae 4570 infected neutropenic CD1 mouse at 80 mg/kg/day, po. The class given is functional, organism-based. Summed up:
as §5

Test [29] has as its system Rhizopus arrhizus. Briefly: Reduction of number of infection foci in Rhizopus oryzae 4570 infected neutropenic CD1 mouse brain at 30 mg/kg/day, po. The class given is functional, organism-based. In short, it runs like this: as §7
Test [30] has as its system Lichtheimia corymbifera. Briefly: Percentage of infected lung in neutropenic CD1 mouse infected with Absidia corymbifera 4535 at 30 mg/kg/day, po. The class given is functional. Summed up:
as §6

In test [31] the test system is Rhizopus arrhizus. Briefly: Percentage of infected kidney in neutropenic CD1 mouse infected with Rhizopus oryzae 4570 at 30 mg/kg/day, po. It is filed as functional. Summed up: as §6
The subject of test [32] is Mus musculus. Put plainly: Increase in survival of Absidia corymbifera 4535 infected neutropenic CD1 mouse at 20 mg/kg/day, po. It is filed as functional, organism-based. Summed up: as §5
For test [33], the system named is Rhizopus arrhizus. Briefly: Percentage of infected spleen in neutropenic CD1 mouse infected with Rhizopus oryzae 4570 at 30 mg/kg/day, po. It is filed as functional. In short, it runs like this: as §6
Test [34] deals with Lichtheimia corymbifera. Briefly: Percentage of infected spleen in neutropenic CD1 mouse infected with Absidia corymbifera 4535 at 30 mg/kg/day, po. It is filed as functional. Summed up:
as §6

The subject of test [35] is Rhizopus arrhizus. Put plainly: Reduction of infection foci size in Rhizopus oryzae 4570 infected neutropenic CD1 mouse brain at 30 mg/kg/day, po. The class given is functional, organism-based. In short, it runs like this:
as §7

SMILES strings stand for the structures. Converted amounts (≈) assume the structure as drawn. The source made the active and inactive calls. No cut-off for these calls is given here.

By MIC is commonly meant the lowest concentration that inhibits growth of the organism. Regarding `C[C@@H]1[C@H](O)[C@@H](C)/C=C/C=C/C=C/C=C/C=C/C=C/C=C/[C@H](O[C@@H]2O[C@H](C)[C@@H](O)[C@H](N)[C@@H]2O)C[C@@H]2O[C@](O)(C[C@@H](O)C[C@@H](O)[C@H](O)CC[C@@H](O)C[C@@H](O)CC(=O)O[C@H]1C)C[C@H](O)[C@H]2C(=O)O` [AMPHOTERICIN B], the result with Lichtheimia corymbifera [1], with Mus musculus [2], in the test on Mus musculus [4], in the test with Lichtheimia corymbifera [5], in the test on Mus musculus [7] and in the test on Rhizopus arrhizus [9] was Active. In addition, the outcome with Rhizopus arrhizus [10] and in the test with Mus musculus [11] was Active. Further, the values for the MIC against Lichtheimia corymbifera [3], with Rhizopus arrhizus [12] and in the test on Rhizopus arrhizus [13] were 1 µg/mL (≈ 1.08 µM), 0.5 µg/mL (≈ 0.541 µM) and 2 µg/mL (≈ 2.16 µM), respectively. Besides, the Activity in the test on Lichtheimia corymbifera [6] turned out to be 62.5%; in the test with Lichtheimia corymbifera [8], 25%; in the test with Lichtheimia corymbifera [14], 100%.

In the case of `CC[C@@H]([C@H](C)O)n1ncn(-c2ccc(N3CCN(c4ccc(OC[C@@H]5CO[C@@](Cn6cncn6)(c6ccc(F)cc6F)C5)cc4)CC3)cc2)c1=O` [POSACONAZOLE], the result in the test on Mus musculus [15], with Rhizopus arrhizus [18], in the test on Lichtheimia corymbifera [19], in the test with Rhizopus arrhizus [20], in the test on Lichtheimia corymbifera [21] and with Lichtheimia corymbifera [24] was Active. Moreover, the result with Lichtheimia corymbifera [26], in the test with Mus musculus [27] and with Mus musculus [32] was Active. For the same molecule, the Activity in the test on Rhizopus arrhizus [16] stood at 100%; in the test with Lichtheimia corymbifera [22], 62.5%; with Rhizopus arrhizus [23] it was 100%; with Lichtheimia corymbifera [25], 75%; with Lichtheimia corymbifera [30], 12.5%; in the test on Rhizopus arrhizus [31] it was 100%. In addition, the Activity in the test on Rhizopus arrhizus [33] and in the test with Lichtheimia corymbifera [34] was 100% each time. In addition, the result in the test on Mus musculus [17], in the test on Mus musculus [28], in the test with Rhizopus arrhizus [29] and in the test with Rhizopus arrhizus [35] was inactive. Further, the MIC against Lichtheimia corymbifera [3] was found to be 0.25 µg/mL (≈ 0.357 µM); in the test on Rhizopus arrhizus [12], 1 µg/mL (≈ 1.43 µM); against Rhizopus arrhizus [13], 1 µg/mL (≈ 1.43 µM).
